Entries after “also recorded” stand apart in the source; their conditions may differ.

These results are taken from PMC10530161 (Bioorganic & medicinal chemistry, 2023).

A short description of data set [1]: Human liver microsomal intrinsic clearance. To be noted: for CLint scaled: human, liver microsomes, Intrinsinc Clearance hCLINT. In kind it is in vitro ADME. An outline of the steps:
(§1)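 Intrinsic clearance was measured in human or mouse liver microsomes, depending on the line. Predicted hepatic clearance was then calculated from each species' intrinsic clearance using the well-stirred organ clearance model, with binding terms excluded. The work was done externally as in vitro DMPK studies.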
On the technique in general: Liver microsomes are a subcellular fraction often used to study metabolism.

The nature of data set [2]: Mouse liver microsomal intrinsic clearance. In kind it is in vitro ADME. To be noted: for CLint scaled: mouse, liver microsomes, Intrinsinc Clearance mCLINT. An outline of the steps: as §1
Data set [3] concerns SW620 colorectal cancer cells which overexpress claudin-1. Description: Cell survival assay in SW620 cells, single concentration 25 μM. In kind it is cell-based. To be noted: for activity in SW620 cell survival assay: SW620 cells, initial SAR survey at 25 μM; for inhibition at 25 µM: Homo sapiens, SW-620, read-out: % inhibition at 25 uM.
Data set [4] relates to IEC-6 cells. Description: General cytotoxicity, dose response in normal IEC-6 cells. The format is cell-based. To be noted: control for general cytotoxicity.
Data set [5] concerns the target CYP3A4 (Homo sapiens, UniProt P08684). Description: CYP inhibition, CYP3A4. In kind it is in vitro ADME.
The target in data set [6] is CYP2D6 (Homo sapiens, UniProt P10635). Description: CYP inhibition, CYP2D6. In kind it is in vitro ADME.
Chain of CYP2D6 (P10635 whole entry): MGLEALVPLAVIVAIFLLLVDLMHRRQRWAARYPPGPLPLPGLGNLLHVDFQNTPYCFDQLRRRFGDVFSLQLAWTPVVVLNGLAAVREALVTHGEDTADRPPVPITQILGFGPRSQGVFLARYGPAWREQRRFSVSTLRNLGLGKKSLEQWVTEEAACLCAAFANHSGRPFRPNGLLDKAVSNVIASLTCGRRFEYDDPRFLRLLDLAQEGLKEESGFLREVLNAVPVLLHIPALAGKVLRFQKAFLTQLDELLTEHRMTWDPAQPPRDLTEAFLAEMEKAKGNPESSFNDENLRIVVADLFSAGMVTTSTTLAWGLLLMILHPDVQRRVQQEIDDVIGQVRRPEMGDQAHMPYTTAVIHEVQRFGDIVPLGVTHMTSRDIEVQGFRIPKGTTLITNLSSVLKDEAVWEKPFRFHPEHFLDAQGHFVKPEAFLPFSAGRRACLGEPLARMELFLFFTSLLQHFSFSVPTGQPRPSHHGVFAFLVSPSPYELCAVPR
For data set [7], the target named is CYP2C19 (Homo sapiens, UniProt P33261). Description: CYP inhibition, CYP2C19. In kind it is in vitro ADME.
Chain of CYP2C19 (P33261 whole entry): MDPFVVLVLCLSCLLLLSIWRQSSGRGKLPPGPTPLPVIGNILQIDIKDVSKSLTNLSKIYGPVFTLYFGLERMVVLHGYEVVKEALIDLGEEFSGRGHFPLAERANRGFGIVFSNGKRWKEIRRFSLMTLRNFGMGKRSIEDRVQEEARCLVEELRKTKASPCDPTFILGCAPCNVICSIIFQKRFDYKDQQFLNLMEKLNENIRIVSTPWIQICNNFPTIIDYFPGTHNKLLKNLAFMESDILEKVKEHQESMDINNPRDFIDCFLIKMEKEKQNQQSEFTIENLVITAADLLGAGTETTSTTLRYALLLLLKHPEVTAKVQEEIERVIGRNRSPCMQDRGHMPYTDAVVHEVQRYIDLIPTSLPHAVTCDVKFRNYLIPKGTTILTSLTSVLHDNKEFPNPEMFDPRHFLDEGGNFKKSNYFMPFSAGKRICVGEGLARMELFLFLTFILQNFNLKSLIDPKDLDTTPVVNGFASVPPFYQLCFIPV
Data set [8] has as its system SW620 cells. Description: Dose response assay in SW620 cells. The format is cell-based. Particulars: starting at 12.5 μM.
The test system of data set [9] is colorectal cancer. Particulars: in vivo mouse model; cited from earlier work.

Chain of CYP3A4 (P08684 whole entry): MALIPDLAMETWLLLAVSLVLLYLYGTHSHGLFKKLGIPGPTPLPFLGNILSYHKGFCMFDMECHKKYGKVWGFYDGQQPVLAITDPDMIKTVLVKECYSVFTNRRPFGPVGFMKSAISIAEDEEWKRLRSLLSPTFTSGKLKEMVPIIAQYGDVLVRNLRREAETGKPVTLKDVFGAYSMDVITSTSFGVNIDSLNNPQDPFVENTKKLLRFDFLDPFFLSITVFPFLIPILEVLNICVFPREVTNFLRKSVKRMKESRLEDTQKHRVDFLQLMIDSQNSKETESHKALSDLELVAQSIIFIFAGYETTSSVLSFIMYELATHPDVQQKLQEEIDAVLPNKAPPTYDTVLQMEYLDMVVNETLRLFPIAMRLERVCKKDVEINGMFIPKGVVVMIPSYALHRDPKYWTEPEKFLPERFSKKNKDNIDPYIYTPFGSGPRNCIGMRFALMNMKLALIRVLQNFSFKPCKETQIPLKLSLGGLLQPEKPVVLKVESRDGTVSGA

By CLint scaled is commonly meant a measure of how fast metabolising enzymes remove a compound, apart from limits set by blood flow. For `COc1cc2ccccc2cc1C(=O)NC(=S)Nc1ccc(-c2nc3ccccc3[nH]2)cc1` [compound 10], in [1], the “stability in human liver microsomes” value is given as “moderate stability” and the CLint scaled was determined as 27.8 mL/min/kg. In data set [2], the “stability in mouse liver microsomes” value was “moderate stability” and the CLint scaled turned out to be 42.7 mL/min/kg.

On to `COc1cc2ccccc2cc1C(=O)NC(=S)Nc1ccc(-c2nc3ccccc3o2)cc1` [compound 11], for which, in [3], the “activity in SW620 cell survival assay” value is “not active”. Further, in data set [1], the “stability in human liver microsomes” value was “stable” and the CLint scaled is less than 20 mL/min/kg. Besides, in data set [2], the “stability in mouse liver microsomes” value was “stable” and the CLint scaled is less than 20 mL/min/kg.

Regarding `COc1cc2ccccc2cc1C(=O)NC(=S)Nc1ccc(-c2nc3ccccc3o2)cn1` [compound 12], the “activity in SW620 cell survival assay” value in [3] is “not active”.

With `COc1cc2ccccc2cc1C(=O)NC(=S)Nc1ccc(-c2nc3ccccc3s2)cc1` [compound 13], the “activity in SW620 cell survival assay” value in data set [3] is given as “not active”.

As to `COc1cc2ccccc2cc1C(=O)NC(=S)Nc1ccc(-c2nc3ccccc3s2)cn1` [compound 14], the “activity in SW620 cell survival assay” value in data set [3] was “not active”.

Broadly, the inhibition is the share of the control response that was lost under treatment. `COc1cc2ccccc2cc1C(=O)NC(=S)Nc1ccc(-c2ncc[nH]2)cc1` [compound 15]: the “concentration at which cytotoxicity was shown” value in [4] was determined as 12.5 µM. The “stability in human liver microsomes” value in data set [1] is given as “instability”. Further, the CLint scaled in [1] came out at 125 mL/min/kg; in [2], 57.8 mL/min/kg. The “stability in mouse liver microsomes” value in data set [2] is “moderately stable”. In addition, the inhibition at 10 µM in data set [5], in [6] and in data set [7] was less than 50% each time.

`COc1cc2ccccc2cc1C(=O)NC(=S)Nc1ccc(-c2nccs2)cc1` [compound 16]: in data set [1], the “stability in human liver microsomes” value is reported as “instability” and the CLint scaled was 202 mL/min/kg. In addition, in data set [2], the “stability in mouse liver microsomes” value is “moderately stable” and the CLint scaled came to 37.7 mL/min/kg.

Regarding `COc1cc2ccccc2cc1C(=O)NC(=S)Nc1ccc(-c2nnco2)cc1` [compound 18], the “stability in human liver microsomes” value in data set [1] is listed as “regained the stability”. The CLint scaled in data set [1] is less than 20 mL/min/kg; in data set [2] it was 38.2 mL/min/kg. Moreover, the “stability in mouse liver microsomes” value in data set [2] is recorded as “moderate stability”. Also, the inhibition at 10 µM in [5], in data set [6] and in [7] was less than 50% in each case.

In the case of `COc1cc2ccccc2cc1C(=O)NC(=S)Nc1ccc(-c2ncon2)cc1` [compound 19], in data set [3], the inhibition at 25 µM was determined as 18.4% and the “activity in SW620 cell survival assay” value is “inactive”. In data set [1], the “stability in human liver microsomes” value is on record as “regained the stability” and the CLint scaled was less than 20 mL/min/kg. Further, in data set [2], the “stability in mouse liver microsomes” value was “moderate stability” and the CLint scaled was 46.2 mL/min/kg.

On to `COc1cc2ccccc2cc1C(=O)Nc1ccc(-c2nc3ccccc3s2)cc1` [compound 20], for which the inhibition at 25 µM in data set [3] was determined as 42.3%.

For the compound `COc1cc2ccccc2cc1C(=O)NC(=S)Nc1ccc(-c2cscn2)cc1` [compound 21], in [3], the inhibition at 25 µM came to 29%.

Regarding `COc1cc2ccccc2cc1C(=O)Nc1ncc(C(F)(F)F)s1` [compound 22], the inhibition at 25 µM in [3] turned out to be 17.6%.

For `COc1cc2ccccc2cc1C(=O)NC(=O)Nc1ccc(-c2nc3ccccc3[nH]2)cc1` [compound 23], in data set [3], the inhibition at 25 µM amounted to 90.8%. Also, the CLint scaled in data set [1] turned out to be 67.8 mL/min/kg; in data set [2], 236 mL/min/kg.

Regarding `COc1cc2ccccc2cc1C(=O)NC(=O)Nc1ccc(-c2nc3ccccc3o2)cc1` [compound 24], the inhibition at 25 µM in data set [3] was found to be 0%.

As to `COc1cc2ccccc2cc1C(=O)NC(=O)Nc1ccc(-c2nc3ccccc3s2)cc1` [compound 25], the inhibition at 25 µM in [3] was 0%.

Regarding `COc1cc2ccccc2cc1C(=O)NC(=O)Nc1ccc(-c2nnco2)cc1` [compound 26], the inhibition at 25 µM in [3] was 23.8%.

As for `COc1cc2ccccc2cc1C(=O)NC(=O)Nc1ccc(-c2cscn2)cc1` [compound 27], in data set [3], the inhibition at 25 µM was 42.6%. Further, the results for the CLint scaled in [1] and in data set [2] were 92.8 mL/min/kg and 43.5 mL/min/kg, respectively.

Take `O=C(NC(=S)Nc1ccc(-c2nc3ccccc3o2)cc1)c1ccc2ccccc2c1` [compound 28]: in [3], the inhibition at 25 µM came to 76.4% and the “activity in SW620 cell survival assay” value is “active”. Besides, the “% cell survival” value in data set [8] is on record as less than 50%. Moreover, in [1], the “stability in human liver microsomes” value is “moderate stability” and the CLint scaled came out at 32.4 mL/min/kg. For the same compound, in [2], the “stability in mouse liver microsomes” value is “moderate stability” and the CLint scaled is 53.4 mL/min/kg. Also, the “activity in in vivo model of colorectal cancer” value in [9] was “active; also recorded: antitumor and chemosensitizer activities”.

Consider `O=C(NC(=O)c1ccc2ccccc2c1)Nc1ccc(-c2nc3ccccc3[nH]2)cc1` [compound 29], for which, in [3], the inhibition at 25 µM turned out to be 12.7%. Moreover, the intrinsic metabolic clearance (CLint scaled) amounted to 86.3 mL/min/kg in data set [1] and 365 mL/min/kg in data set [2].

For the compound `CCOc1cc2ccccc2cc1C(=O)NC(=S)Nc1ccc(-c2nc3ccccc3o2)cc1` [compound 30], the inhibition at 25 µM in data set [3] was determined as 0%.

Consider `CCOc1cc2ccccc2cc1C(=O)NC(=S)Nc1ccc(-c2nc3ccccc3s2)cc1` [compound 31], for which the inhibition at 25 µM in [3] turned out to be 13%.

`CC(C)Oc1cc2ccccc2cc1C(=O)NC(=S)Nc1ccc(-c2nc3ccccc3o2)cc1` [compound 32]: the inhibition at 25 µM in data set [3] was 17.2%.

As for `COc1cc2c(OC)cccc2cc1C(=O)NC(=S)Nc1ccc(-c2nc3ccccc3[nH]2)cc1` [compound 33], the inhibition at 25 µM in [3] is 37.6%.

Take `COc1cc2c(OC)cccc2cc1C(=O)NC(=S)Nc1ccc(-c2nc3ccccc3s2)cc1` [compound 34]: the inhibition at 25 µM in data set [3] was 15.8%.

With `O=C(NC(=S)Nc1ccc(-c2nc3ccccc3[nH]2)cc1)c1ccc2cccnc2c1` [compound 35], in [3], the inhibition at 25 µM was found to be 0%.

For the compound `O=C(NC(=S)Nc1ccc(-c2nc3ccccc3o2)cc1)c1ccc2cccnc2c1` [compound 36], the inhibition at 25 µM in data set [3] came to 0%.

With `O=C(NC(=S)Nc1ccc(-c2ncco2)cc1)c1ccc2cccnc2c1` [compound 37], in data set [3], the inhibition at 25 µM worked out at 1.4%.

Regarding `O=C1c2ccccc2CCN1C(=S)Nc1ccc(-c2nc3ccccc3o2)cc1` [compound 38], the CLint scaled is less than 20 mL/min/kg in [1] and 139 mL/min/kg in data set [2].

For the compound `O=C1c2ccccc2CCN1C(=S)Nc1ccc(-c2ncco2)cc1` [compound 39], the inhibition at 25 µM in data set [3] came out at 0.9%.

`COc1ccccc1NC(=O)Nc1ccc(-c2nc3ccccc3[nH]2)cc1` [compound 40]: the inhibition at 25 µM in [3] amounted to 23.8%.
